From ChEMBL document CHEMBL1136008, “Novel tricyclic poly(ADP-ribose) polymerase-1 inhibitors with potent anticancer chemopotentiating activity: design, synthesis, and X-ray cocrystal structure” (J Med Chem, 2002)

What was measured:
A549 [1] = test: (§1) Cytotoxicity potentiation of Topotecan in human lung carcinoma A549 cells by the compound as potentiation factor at 50% growth inhibition; format: functional
Summary of the method: (§2)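 Cells were seeded 16–24 h before treatment, then exposed continuously for 5 days to increasing concentrations of temozolomide or topotecan, with or without 0.4 μM PARP-1 inhibitor. Final DMSO was 1%. Relative cell number was measured by SRB assay. Growth IC50 values came from point-to-point analysis of growth curves. PF50 = IC50 of cytotoxic agent alone / IC50 with inhibitor. Data are mean ± SEM of three independent experiments.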

A549 [2] = test: Cytotoxic potentiation of Topotecan (TP) by the compound in human lung carcinoma A549 cell line; format: functional, cell-based; summary of the method: as §2
SW-620 [3] = test: Cytotoxic potentiation of Topotecan (TP) by the compound in human colon carcinoma SW620 cell line; format: functional, cell-based; summary of the method: as §2
LoVo [4] = test: Cytotoxic potentiation of Topotecan (TP) by the compound in (human colorectal cancer LoVo cell line; format: functional, cell-based; summary of the method: as §2
[5] = target: T1, Poly [ADP-ribose] polymerase 1 (Homo sapiens, UniProt P09874)
T1 sequence (P09874 whole entry): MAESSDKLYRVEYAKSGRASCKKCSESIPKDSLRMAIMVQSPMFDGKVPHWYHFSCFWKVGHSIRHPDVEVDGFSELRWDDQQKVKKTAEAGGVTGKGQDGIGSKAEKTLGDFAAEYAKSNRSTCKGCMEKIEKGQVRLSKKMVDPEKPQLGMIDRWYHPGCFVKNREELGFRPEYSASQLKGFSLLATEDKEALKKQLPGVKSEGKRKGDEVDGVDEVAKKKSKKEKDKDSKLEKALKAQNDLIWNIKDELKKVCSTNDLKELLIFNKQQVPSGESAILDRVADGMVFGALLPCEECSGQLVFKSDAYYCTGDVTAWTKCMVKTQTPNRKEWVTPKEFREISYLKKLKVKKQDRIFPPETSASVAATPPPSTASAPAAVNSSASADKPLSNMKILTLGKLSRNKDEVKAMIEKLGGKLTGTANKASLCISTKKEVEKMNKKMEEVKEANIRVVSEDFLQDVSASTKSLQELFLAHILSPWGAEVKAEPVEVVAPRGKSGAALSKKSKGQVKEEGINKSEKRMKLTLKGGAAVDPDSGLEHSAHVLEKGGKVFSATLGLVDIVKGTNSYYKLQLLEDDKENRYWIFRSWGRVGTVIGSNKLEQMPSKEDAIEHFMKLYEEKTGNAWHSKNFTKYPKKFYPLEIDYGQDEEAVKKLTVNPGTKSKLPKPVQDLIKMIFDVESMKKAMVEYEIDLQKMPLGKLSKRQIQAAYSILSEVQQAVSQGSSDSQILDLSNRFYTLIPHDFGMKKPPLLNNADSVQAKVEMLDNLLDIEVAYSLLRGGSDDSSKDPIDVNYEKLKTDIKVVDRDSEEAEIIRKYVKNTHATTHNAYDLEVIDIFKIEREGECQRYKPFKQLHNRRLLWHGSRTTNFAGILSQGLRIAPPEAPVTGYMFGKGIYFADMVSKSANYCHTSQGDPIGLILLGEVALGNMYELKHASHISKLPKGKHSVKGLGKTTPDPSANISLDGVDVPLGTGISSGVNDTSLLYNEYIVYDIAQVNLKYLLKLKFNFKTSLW

A549 [6] = test: as §1; format: functional; summary of the method: as §2; remark: listed apart in the source
LoVo [7] = test: Cytotoxic potentiation of Topotecan (TP) by the compound in human colorectal carcinoma LoVo cell line; format: functional, cell-based; summary of the method: as §2
LoVo [8] = test: Cytotoxic potentiation of Tomozolomide (TM) by the compound in human colorectal carcinoma LoVo cell line; format: functional, cell-based; summary of the method: as §2
[9] = target: T1, Poly [ADP-ribose] polymerase 1; remark: listed apart in the source
SW-620 [10] = test: Cytotoxicity potentiation of Topotecan in human lung carcinoma SW620 cell line by the compound as potentiation factor at 50% growth inhibition; format: functional; settings: in the assay text read “human colon carcinoma” for “human lung carcinoma”; summary of the method: as §2

**Q.** `CN(C)Cc1ccc(-c2[nH]c3cccc4c3c2CCNC4=O)cc1` was tested. Which PF50 (A549 [1]) did it give?
**A.** Its PF50 is 2.4.

**Q.** For `O=C1NCCc2c(-c3ccc(F)cc3)[nH]c3cccc1c23`, which PF50 (A549 [1]) is on record?
**A.** Its PF50 is 2.3.

**Q.** Which IC50 (A549 [2]) does the source give for `CC[C@@]1(O)C(=O)OCc2c1cc1n(c2=O)Cc2cc3c(CN(C)C)c(O)ccc3nc2-1` [TOPOTECAN] here?
**A.** Its IC50 is 24 nM.

**Q.** What about the IC50 (SW-620 [3]) of the same compound?
**A.** The IC50 was 3.2 nM.

**Q.** What about the IC50 (LoVo [4]) of the same compound?
**A.** The IC50 was 11.6 nM.

**Q.** With `N#Cc1[nH]c2cccc3c2c1CCNC3=O` as the compound, how does the Ki [5] read?
**A.** Its Ki is 11 nM.

**Q.** With `O=C1NCCc2c[nH]c3cccc1c23` as the compound, how does the PF50 (A549 [1]) read?
**A.** The PF50 was 1.1.

**Q.** Which PF50 (A549 [1]) does the source give for `O=C1NCCc2c(-c3ccccc3)[nH]c3cccc1c23` here?
**A.** Its PF50 is 1.8.

**Q.** With `CN(C)Cc1cccc(-c2[nH]c3cccc4c3c2CCNC4=O)c1` as the compound, how does the PF50 (A549 [1]) read?
**A.** Its PF50 is 2.1.

**Q.** What about the Ki [5] of the same compound?
**A.** Its Ki is 8 nM.

**Q.** For `O=C1NCCc2c(C(c3ccccc3)c3ccccc3)[nH]c3cccc1c23`, which Ki [5] is on record?
**A.** The Ki was 23 nM.

**Q.** For `COc1[nH]c2cccc3c2c1CCNC3=O`, which Ki [5] is on record?
**A.** Its Ki is 10 nM.

**Q.** For `Nc1cccc(-c2[nH]c3cccc4c3c2CCNC4=O)c1`, which Ki [5] is on record?
**A.** The Ki was 7 nM.

**Q.** With `O=C1NCc2c(-c3ccccc3)[nH]c3cccc1c23` as the compound, how does the Ki [5] read?
**A.** The Ki was < 5 nM.

**Q.** How did the Ki [5] turn out when `O=C1NCCc2c(-c3ccc[nH]3)[nH]c3cccc1c23` was run?
**A.** Its Ki is 8 nM.

**Q.** For `O=C1NCCc2c(-c3ccc(Cn4cccc4)cc3)[nH]c3cccc1c23`, which IC50 (A549 [2]) is on record?
**A.** Its IC50 is 12 nM.

**Q.** And the PF50 (A549 [6])?
**A.** Its PF50 is 2.

**Q.** And the IC50 (SW-620 [3])?
**A.** Its IC50 is 1.8 nM.

**Q.** And the IC50 (LoVo [7])?
**A.** The IC50 was 6.5 nM.

**Q.** And the PF50 (A549 [1])?
**A.** Its PF50 is 2.

**Q.** And the IC50 (LoVo [8])?
**A.** Its IC50 is 76000 nM.

**Q.** And the Ki [9]?
**A.** The Ki was 6 nM.

**Q.** And the PF50 (SW-620 [10])?
**A.** Its PF50 is 1.8.

**Q.** `CN1CCc2c(-c3ccccc3)n(C)c3cccc(c23)C1=O` was tested. Which PF50 (A549 [1]) did it give?
**A.** Its PF50 is 1.2.

**Q.** With `O=C1NCCc2c(O)[nH]c3cccc1c23` as the compound, how does the Ki [5] read?
**A.** Its Ki is 370 nM.

**Q.** Which Ki [5] does the source give for `O=C1NCCc2c(-c3cccc(C(F)(F)F)c3)[nH]c3cccc1c23` here?
**A.** The Ki was 6 nM.

**Q.** `CN(C)Cc1ccc(-c2[nH]c3cccc4c3c2CNC4=O)cc1` was tested. Which PF50 (A549 [1]) did it give?
**A.** Its PF50 is 2.2.

**Q.** `COc1ccc(-c2[nH]c3cccc4c3c2CCNC4=O)cc1` was tested. Which Ki [5] did it give?
**A.** Its Ki is 6 nM.

**Q.** With `Cn1nnc2c(C(N)=O)ncn2c1=O` [TEMOZOLOMIDE] as the compound, how does the IC50 (LoVo [4]; in the assay text read “Temozolomide (TM)” for “Topotecan (TP)”) read?
**A.** The IC50 was 595000 nM.

**Q.** For `CN(C)Cc1cccc(-c2[nH]c3cccc4c3c2CNC4=O)c1`, which Ki [5] is on record?
**A.** The Ki was < 5 nM.

**Q.** How did the PF50 (A549 [1]) turn out when `Cn1c(-c2ccccc2)c2c3c(cccc31)C(=O)NCC2` was run?
**A.** The PF50 was 1.7.
